Where two headings read alike, the source gives them in different places.

For series [1], the target named is P. falciparum PfSR25− (serpentine receptor 25 knockout strain). In words: Comparative IC50 screening, 3D7 versus serpentine receptor 25 knockout strain. To be noted: 72 h, 0.0019–2 µM, Student's t test. The class given is cell-based, Plasmodium falciparum. In a few lines:
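Asynchronous 3D7 and PfSR25− cultures (37 °C, 90% N2/5% O2/5% CO2) at 0.3% parasitaemia and 2% haematocrit were exposed for 72 h to eleven final concentrations. Controls were 0.13% DMSO and chloroquine 0.2441–250 nM. Cells were stained with SYBR Green-I (1:10,000) plus MitoTracker Deep Red (50 nM) for 20 min at 37 °C and read by flow cytometry. Survival was taken relative to DMSO, in triplicate over three experiments. IC50 ± SEM came from dose–response curves.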

Series [2] has as its system P. falciparum gametocytes. The note with it: read-out: IC50 against P. falciparum gametocytes; cited from earlier work.
The subject of series [3] is P. falciparum 3D7. In kind it is cell-based, Plasmodium falciparum.
A short description of series [4]: Cytotoxicity of the compounds in HEK293 cells. The class given is cell-based, human. The note with it: human, HEK293 cells. In a few lines:
(§1)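 HEK293 cells (passages 7–12, grown in DMEM with 10% FBS and penicillin/streptomycin at 37 °C, 5% CO₂) were trypsinized and seeded at 10^4 cells/well. They were exposed to test compound or DMSO vehicle for 72 h. MTT (5 mg/mL reagent) was then added for 3 h, and the formazan was dissolved in DMSO. Absorbance was read at 570 nm and dose–response curves were fitted. Each condition was run in triplicate in 3 independent experiments.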

The next series has as its system HEK293 cells. In words: Cytotoxicity of the compounds in HEK293 cells. The class given is cell-based, human. The note with it: MTT, 72 h, 0.0019–2 µM. In a few lines:
as §1

Series [5] has as its system knockout parasites (PfSR25−). To be noted: cited from earlier work.
Series [6] concerns P. falciparum 3D7. To be noted: cited from earlier work.
Series [7] concerns Plasmodium falciparum 3D7. The series can be described thus: Drug effects on erythrocytic cycle phases in synchronized cultures. In kind it is cell-based. In a few lines:
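Sorbitol-synchronized P. falciparum 3D7 at 1% parasitaemia and 2% haematocrit received test compound (150 nM), chloroquine (150 nM) or 0.1% DMSO at 0, 12 or 24 h post-synchronization. Samples were taken at 12, 24, 36 and 48 h and stained for 30 min in HEPES-buffered Hank's with 1 µM Hoechst and […] thiazole orange. Flow cytometry gated rings, trophozoites and schizonts on DNA/RNA signal. Data are mean ± SD from one triplicate experiment.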

The test system of another series is P. falciparum. The note with it: read-out: IC50, antimalarial activity; cited from earlier work.
Setting [8] is: Plasmodium falciparum, 3D7, 72 h, read-out: IC50 (nM) 3D7, Table 1, asynchronous culture, 72 h, 0.0019–2 µM, ± standard error of the mean.

Consider `CN(CCCNCc1cccc2ccccc12)CCCNCc1cccc2ccccc12.Cl` [TCMDC-137905, Cl.CN(CCCNCc1cccc2ccccc12)CCCNCc1cccc2ccccc12], for which, in series [1], the “difference of IC50 between 3D7 and PfSR25−” value is “none of the compounds tested were significantly different between the two strains”. For the same compound, the 50% inhibitory concentration (IC50) in series [2] is 230 nM; in the series with P. falciparum 3D7 [3] (setting [8]), 91.1 ± 18.4 nM; with P. falciparum 3D7 [3] (Plasmodium falciparum, 3D7, read-out: IC50 nM 3D7, Table 2) it was 91.1 nM. Besides, in [4], the CC50 at 72 h stood at 5550 nM. In addition, the “cytotoxic activity in HEK293 cells” value with HEK293 cells is listed as “exhibited cytotoxic activity in HEK293 cells”.
Consider `Clc1ccc2c(N3CCN(CCCN4CCN(c5ccnc6cc(Cl)ccc56)CC4)CC3)ccnc2c1` [piperaquine], for which, in series [5], the “susceptibility of PfSR25−” value was “increased susceptibility”.
Turning to Melatotosil, the “action on melatonin in the cell cycle of P. falciparum 3D7” value in the series with P. falciparum 3D7 [6] is on record as “blocks the action of melatonin in the cell cycle of P. falciparum 3D7”.
Take `CCN(CC)CCCC(C)Nc1ccnc2cc(Cl)ccc12` (centres unmarked) [Chloroquine, reference compound]: in series [5] (exposure for 24 h), the “parasitaemia of knockout parasites (PfSR25−) versus wild-type (3D7)” value was “significantly reduced parasitaemia compared with that of wild-type parasites (3D7)”. Further, the “ring phase parasites at the 36 h time point” value in series [7] (150 nM added 12 h after synchronization, % parasitaemia, n = 3) is on record as 0.30 ± 0.17%. Further, the “parasitaemia at the 36 h time point” value in series [7] (150 nM added 12 h after synchronization, n = 3) came out at 1.55 ± 0.87%. In [7] (added at 0 h, control 18%), the “parasites developed into schizonts at the 24 h time point” value is given as “less than 0.5%”. Moreover, the IC50 in the series on P. falciparum 3D7 [3] (setting [8]) was 11.3 ± 0.7 nM.
As to `CCCN(CCC)C1CCc2cccc(O)c2C1` (centres unmarked) [8-OH-DPAT, 8-hydroxy-N-(di-n-propyl)-aminotetralin], in the series on P. falciparum, the IC50 is 400 nM.
As to `CC(Cc1ccc(NC(=O)c2ccc(CNCCc3ccccc3)cc2)cc1)NCCc1cccc(Cl)c1.Cl` (centres unmarked) [TCMDC-139867, Cl.CC(Cc1ccc(NC(= O)c2ccc(CNCCc3ccccc3)cc2)cc1)NCCc1cccc(Cl)c1], in series [1], the “difference of IC50 between 3D7 and PfSR25−” value is recorded as “none of the compounds tested were significantly different between the two strains”. For the same compound, the IC50 came to 57.4 nM with P. falciparum 3D7 [3] (read-out: IC50 nM 3D7, Table 2) and 57.4 ± 12.2 nM in the series with P. falciparum 3D7 [3] (read-out: IC50 (nM) 3D7, Table 1, asynchronous culture, 72 h, 0.0019–2 µM, ± standard error of the mean). Further, in the series on HEK293 cells, the “cytotoxic activity in HEK293 cells” value is “exhibited cytotoxic activity in HEK293 cells”. Also, the 50% cytotoxic concentration (CC50) in the series on HEK293 cells (read-out: CC50 nM HEK293) is 1280 nM.
On to `CCCCN(CCCC)CC(O)c1cc(Cl)cc2c1-c1ccc(Cl)cc1/C2=C/c1ccc(Cl)cc1` (centres unmarked) [lumefantrine], for which the “susceptibility of PfSR25−” value in series [5] is listed as “increased susceptibility”.

Source of the values: publication PMC11827156 (Malaria Journal, 2025).
